Assay results as given in ChEMBL document CHEMBL1143103, “2-Hydroxyphenacyl azoles and related azolium derivatives as antifungal agents” (Bioorg Med Chem Lett, 2008).
≈ marks a conversion by molar mass, not a printed value.

How the values were obtained:
[1] = system: Candida albicans; assay: Antifungal activity against Candida albicans PTCC 5027 after 24 to 48 hrs by agar dilution method; type: functional
Method in brief: (§1)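 Agar dilution on Sabouraud Dextrose Agar. Plates prepared in triplicate and incubated at 30 °C: yeasts about 24–48 h, moulds about 72 h, dermatophytes about 168 h. MIC taken as the lowest concentration with no growth, in µg/mL. Footnote states duplicate determinations.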

[2] = system: Saccharomyces cerevisiae; assay: Antifungal activity against Saccharomyces cerevisiae PTCC 5177 after 24 to 48 hrs by agar dilution method; type: functional; method in brief: as §1
[3] = system: Aspergillus niger; assay: Antifungal activity against Aspergillus niger PTCC 5012 after 72 hrs by agar dilution method; type: functional; method in brief: as §1
[4] = system: Microsporum; assay: Antifungal activity against Microsporum gypseum PTCC 5070 after 168 hrs by agar dilution method; type: functional; method in brief: as §1
[5] = Cytotoxicity against mouse NIH/3T3 cells after 72 hrs by MTT colorimetric assay; type: cell-based; settings: NIH3T3, 72 h
Method in brief: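 NIH/3T3 cells in exponential growth were trypsinized and seeded at 5 × 10^4 cells/mL in complete medium. Serial dilutions were added, each in triplicate, with untreated cells as the viability control. After 72 h incubation, MTT (5 mg/mL solution) was added for 1 h. Medium was replaced with DMSO and absorbance read at 492 nm. IC50 was taken from dose-response curves against control; mean ± SD of triplicates.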

Structure (SMILES)	MIC [1] [µg/mL]	MIC [2] [µg/mL]	MIC [3] [µg/mL]	MIC [4] [µg/mL]	IC50 [5] [µg/mL]
O=C(Cn1ccnc1)c1ccc(Cl)cc1O	64 (≈ 270 µM)	0.25 (≈ 1.06 µM)	64 (≈ 270 µM)	32 (≈ 135 µM)	–
COc1ccc(C(=O)Cn2ccnc2)c(O)c1	8 (≈ 34.4 µM)	0.25 (≈ 1.08 µM)	16 (≈ 68.9 µM)	8 (≈ 34.4 µM)	221 (≈ 952 µM)
O=C(Cn1cncn1)c1ccccc1O	64 (≈ 315 µM)	64 (≈ 315 µM)	32 (≈ 157 µM)	64 (≈ 315 µM)	–
O=C(Cn1cncn1)c1ccc(Cl)cc1O	32 (≈ 135 µM)	64 (≈ 269 µM)	16 (≈ 67.3 µM)	16 (≈ 67.3 µM)	–
COc1ccc(C(=O)Cn2cncn2)c(O)c1	8 (≈ 34.3 µM)	8 (≈ 34.3 µM)	32 (≈ 137 µM)	16 (≈ 68.6 µM)	222 (≈ 952 µM)
COc1ccc(C(=O)Cn2c[n+](N)cn2)c(O)c1.[Br-]	2	4	16	8	254
O=C(Cn1c[n+](CC(=O)c2ccc(Cl)cc2O)cn1)c1ccc(Cl)cc1O.[Br-]	32	8	64	32	–
O=C(Cn1cnnc1)c1ccc(Cl)cc1O	16 (≈ 67.3 µM)	16 (≈ 67.3 µM)	32 (≈ 135 µM)	64 (≈ 269 µM)	–
N[n+]1cnn(CC(=O)c2ccccc2O)c1.[Br-]	64	32	32	32	–
O/N=C(\Cn1ccnc1)c1ccccc1O	32 (≈ 147 µM)	32 (≈ 147 µM)	64 (≈ 295 µM)	64 (≈ 295 µM)	–
O=C(Cn1ccnc1)c1ccccc1O	64 (≈ 316 µM)	64 (≈ 316 µM)	64 (≈ 316 µM)	64 (≈ 316 µM)	–
O=C(Cn1c[n+](CC(=O)c2ccccc2O)cn1)c1ccccc1O.[Br-]	16	1	32	16	47
N[n+]1cnn(CC(=O)c2ccc(Cl)cc2O)c1.[Br-]	4	0.25	32	16	370
O=C(Cn1cnnc1)c1ccccc1O	32 (≈ 157 µM)	16 (≈ 78.7 µM)	16 (≈ 78.7 µM)	16 (≈ 78.7 µM)	–
COc1ccc(C(=O)Cn2c[n+](CC(=O)c3ccc(OC)cc3O)cn2)c(O)c1.[Br-]	8	4	16	16	98
OC(Cn1cncn1)(Cn1cncn1)c1ccc(F)cc1F [FLUCONAZOLE]	8 (≈ 26.1 µM)	32 (≈ 104 µM)	32 (≈ 104 µM)	32 (≈ 104 µM)	387 (≈ 1260 µM)
Clc1ccc(COC(Cn2ccnc2)c2ccc(Cl)cc2Cl)c(Cl)c1 (stereo not given) [MICONAZOLE]	1 (≈ 2.4 µM)	1 (≈ 2.4 µM)	2 (≈ 4.81 µM)	8 (≈ 19.2 µM)	–
